Assay results taken from ChEMBL document CHEMBL1146767, “New highly selective inhibitors of class II fructose-1,6-bisphosphate aldolases” (Bioorg Med Chem Lett, 2004).

Key:
[1] = (§1) In vitro binding affinity towards FBP aldolase from Bacillus subtilis
How it was run: (§2)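 B. subtilis class II aldolase. FBP cleavage was followed by reducing the DHAP formed with a 300-fold excess of glycerophosphate dehydrogenase and reading NADH consumption at 340 nm. Medium was 0.1 M glycylglycine buffer, pH 7.4, without 2-mercaptoethanol. Inhibition was analysed with FBP as substrate.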

[2] = organism: Oryctolagus cuniculus; assay: Selectivity (Ki rabbit /Ki B:subtilis) of inhibitors for class II versus class I FBP aldolase
[3] = In vitro binding affinity towards FBP aldolase from rabbit; parameters: species or system Oryctolagus cuniculus
How it was run: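 Rabbit muscle class I aldolase, FBP substrate. Cleavage product DHAP was followed spectrophotometrically at 340 nm through NADH consumption, using a 300-fold excess of glycerophosphate dehydrogenase as coupling enzyme. Medium was 0.1 M triethanolamine–HCl pH 7.6 with 1 mM EDTA.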

[4] = In vitro binding affinity towards FBP aldolase from yeast; parameters: species or system Saccharomyces cerevisiae
How it was run: (§3)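 Yeast aldolase was partly purified after French-press cell disruption (specific activity 5.5 U/mg). DHAP from FBP cleavage was coupled to glycerophosphate dehydrogenase (300-fold excess), with NADH loss monitored at 340 nm. Buffer was 0.1 M glycylglycine, pH 7.4, with 0.01 M 2-mercaptoethanol. FBP served as substrate.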

[5] = organism: Oryctolagus cuniculus; assay: Selectivity (Ki rabbit /Ki yeast) of inhibitors for class II versus class I FBP aldolase
[6] = test system: Saccharomyces cerevisiae; assay: Enzymatic kinetics (Km) constant towards FBP aldolase from yeast; how it was run: as §3
[7] = test system: Bacillus subtilis; assay: Enzymatic kinetics (Km) constant towards FBP aldolase from Bacillus subtilis; how it was run: as §2
[8] = organism: Oryctolagus cuniculus; assay: Enzymatic kinetics (Km) constant towards FBP aldolase from rabbit
How it was run: (§4)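 Rabbit muscle class I aldolase was assayed in 0.1 M triethanolamine–HCl, pH 7.6, with 1 mM EDTA. DHAP released from FBP was measured through a coupled reaction with a 300-fold excess of glycerophosphate dehydrogenase, following NADH consumption spectrophotometrically at 340 nm.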

[9] = In vitro binding towards FBP aldolase from rabbit; parameters: species or system Oryctolagus cuniculus; how it was run: as §4
[10] = as §1; remark: listed apart in the source
How it was run: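 Class II aldolase from Bacillus subtilis with FBP as substrate. DHAP formed was measured at 340 nm as NADH consumption, coupled to a 300-fold excess of glycerophosphate dehydrogenase. Medium was 0.1 M glycylglycine buffer pH 7.4, without 2-mercaptoethanol.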

Structure (SMILES) | Ki [1] [µM] | Selectivity [2] | Ki [3] [µM] | Ki [4] [nM] | Selectivity [5] | Km [6] [µM] | Km [7] [µM] | Km [8] [µM] | Ki [9] [nM] | Ki [10] [µM]
N/C(COP(=O)(O)O)=N/O | 3.3 | > 303 | > 1000 | 2300 | > 435 |  |  |  |  | 
O=P(O)(O)OC[C@H]1O[C@](O)(COP(=O)(O)O)[C@@H](O)[C@@H]1O |  |  |  |  |  | 450 | 2000 | 55 |  | 
O=C(COP(=O)(O)O)NO [PHOSPHOGLYCOLOHYDROXAMATE] |  |  |  | 10 | 100 |  |  |  | 1000 | 
NNC(=O)COP(=O)(O)O [PHOSPHORIC ACID MONOHYDRAZINOCARBONYLMETHYL ESTER] |  | 552 | 370 | 340 | 1090 |  |  |  |  | 670
